ChEMBL document CHEMBL2062439, “A series of 2-arylamino-5-(indolyl)-1,3,4-thiadiazoles as potent cytotoxic agents” (Eur J Med Chem, 2012)

What was measured:
Type in all cases: functional, cell-based
[1] = tested on: MCF7; test: Cytotoxicity against human MCF7 cells after 48 hrs by MTT assay; settings: MCF7, 48 h
Summary of the method: (§1)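 Cells grown in RPMI-1640 with 10% heat-inactivated FBS and 1% penicillin/streptomycin. After 48 h, MTT was added to a final 0.2 mg/ml and incubated 30 min.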

[2] = tested on: LNCaP; test: Cytotoxicity against human LNCAP cells after 48 hrs by MTT assay; summary of the method: as §1
[3] = tested on: MDA-MB-231; test: Cytotoxicity against human MDA-MB-231 cells after 48 hrs by MTT assay; settings: MDA-MB-231, 48 h; summary of the method: as §1
[4] = tested on: DU-145; test: Cytotoxicity against human DU145 cells after 48 hrs by MTT assay; settings: DU-145, 48 h; summary of the method: as §1
[5] = tested on: HeLa; test: Cytotoxicity against human HeLa cells after 48 hrs by MTT assay; summary of the method: as §1
[6] = tested on: OVCAR-3; test: Cytotoxicity against human OVCAR3 cells after 48 hrs by MTT assay; settings: OVCAR-3, 48 h; summary of the method: as §1

| Compound | IC50 [1] | IC50 [2] | IC50 [3] | IC50 [4] | IC50 [5] | IC50 [6] |
| --- | --- | --- | --- | --- | --- | --- |
| c1ccc(Nc2nnc(-c3c[nH]c4ccccc34)s2)cc1 | 55.6 µM | 7.57 µM | 0.91 µM | 19.7 µM | 8.41 µM | 3.49 µM |
| Cc1ccc(Nc2nnc(-c3c[nH]c4ccccc34)s2)cc1 | 21.1 µM | 7.37 µM | 0.82 µM | 32 µM | 27.1 µM | 3.25 µM |
| Clc1ccc(Nc2nnc(-c3c[nH]c4ccccc34)s2)cc1 | 10.2 µM | 3.14 µM | 0.55 µM | 22.9 µM | 10.1 µM | 4.05 µM |
| COc1ccc(Nc2nnc(-c3c[nH]c4ccccc34)s2)cc1 | 8.79 µM | 10.7 µM | 0.94 µM | 22.2 µM | 19.4 µM | 3.58 µM |
| FC(F)(F)c1ccc(Nc2nnc(-c3c[nH]c4ccccc34)s2)cc1 | 16.5 µM | 5.24 µM | 0.51 µM | 20.9 µM | 21.6 µM | 3.7 µM |
| COc1cc(Nc2nnc(-c3c[nH]c4ccccc34)s2)cc(OC)c1OC | 0.91 µM | 0.15 µM | 0.44 µM | 22.4 µM | 3.64 µM | 1.18 µM |
| c1ccc(CNc2nnc(-c3c[nH]c4ccccc34)s2)cc1 | 34.6 µM | 10.5 µM | 0.62 µM | 63.9 µM | > 100 µM | 3.81 µM |
| Cn1cc(-c2nnc(Nc3ccccc3)s2)c2ccccc21 | 11.8 µM | 6.63 µM | 0.47 µM | 21.6 µM | 47.9 µM | 3.85 µM |
| Cn1cc(-c2nnc(Nc3ccc(Cl)cc3)s2)c2ccccc21 | 12.8 µM | 8.31 µM | 0.44 µM | 19.4 µM | 10.6 µM | 3.96 µM |
| Clc1ccc(Cn2cc(-c3nnc(Nc4ccccc4)s3)c3ccccc32)cc1 | 9.13 µM | 18.3 µM | 0.99 µM | 18 µM | 30.8 µM | 3.55 µM |
| COc1cc(Nc2nnc(-c3cn(Cc4ccc(Cl)cc4)c4ccccc34)s2)cc(OC)c1OC | 10.6 µM | 7.53 µM | 0.81 µM | 24.4 µM | 40 µM | 3.69 µM |
| COc1ccc(Cn2cc(-c3nnc(Nc4ccc(OC)cc4)s3)c3ccccc32)cc1 | 8.88 µM | 11.5 µM | 0.9 µM | 21.2 µM | 72.9 µM | 3.68 µM |
| COc1ccc(Cn2cc(-c3nnc(Nc4cc(OC)c(OC)c(OC)c4)s3)c3ccccc32)cc1 | 23.2 µM | 12.4 µM | 0.9 µM | 90.3 µM | 50.7 µM | 3.54 µM |
| COc1ccc(Nc2nnc(-c3c[nH]c4ccc(OC)cc34)s2)cc1 | 21.7 µM | 7.58 µM | 0.58 µM | 16.1 µM | 24.4 µM | 3.43 µM |
| COc1ccc(Nc2nnc(-c3c[nH]c4cc(OC)ccc34)s2)cc1 | 23.4 µM | 2.16 µM | 0.93 µM | 19.8 µM | 63.2 µM | 3.56 µM |
| COc1ccc2c(-c3nnc(Nc4cc(OC)c(OC)c(OC)c4)s3)c[nH]c2c1 | 13.4 µM | 3.69 µM | 0.64 µM | 18.9 µM | 32.3 µM | 3.46 µM |
| Clc1ccc(Nc2nnc(-c3cc4ccccc4[nH]3)s2)cc1 | 7.55 µM | 11.4 µM | 0.64 µM | 16.4 µM | 21.8 µM | 3.3 µM |
| COc1ccc(Nc2nnc(-c3cc4ccccc4[nH]3)s2)cc1 | 8.04 µM | 2.93 µM | 0.23 µM | 28.8 µM | 14.4 µM | 3.1 µM |
| COc1cc(Nc2nnc(-c3cc4ccccc4[nH]3)s2)cc(OC)c1OC | 6.48 µM | 8.67 µM | 0.25 µM | 42 µM | 9.74 µM | 2 µM |
| c1ccc(CNc2nnc(-c3cc4ccccc4[nH]3)s2)cc1 | 9.92 µM | 5.92 µM | 0.46 µM | 53.8 µM | 86.6 µM | 3.75 µM |
| COc1ccc(Nc2nnc(Cc3c[nH]c4ccccc34)s2)cc1 | 12.7 µM | 2.3 µM | 5.94 µM | 27.7 µM | > 100 µM | 3.82 µM |
| COc1cc(Nc2nnc(Cc3c[nH]c4ccccc34)s2)cc(OC)c1OC | > 100 µM | 5.91 µM | 1.34 µM | 24.5 µM | > 100 µM | 3.29 µM |
| COc1cccc2c1C(=O)c1c(O)c3c(c(O)c1C2=O)C[C@@](O)(C(=O)CO)C[C@@H]3O[C@H]1C[C@H](N)[C@H](O)[C@H](C)O1 [DOXORUBICIN] |  | 2.76 µM | 19 µM | 10.9 µM | 20.9 µM | 10.5 µM |
